Data published in ChEMBL document CHEMBL4325922, “Restoring Let-7 microRNA Biogenesis Using a Small-Molecule Inhibitor of the Protein-RNA Interaction” (ACS Med Chem Lett, 2018).
The source made the active and inactive calls. The rule behind the calls is not given here.

Columns and labels:
[1] = target: T1, Protein lin-28 homolog A (Homo sapiens) (UniProt Q9H9Z2); experiment: Inhibition of Cy5-preE-let-7g binding to recombinant human N-terminal His6-tagged Lin28a expressed in Escherichia coli Rosetta2 (DE3) pLysS at 15 uM measured after 30 to 60 mins by electrophoretic mobility shift assay relative to control
T1 sequence (whole entry): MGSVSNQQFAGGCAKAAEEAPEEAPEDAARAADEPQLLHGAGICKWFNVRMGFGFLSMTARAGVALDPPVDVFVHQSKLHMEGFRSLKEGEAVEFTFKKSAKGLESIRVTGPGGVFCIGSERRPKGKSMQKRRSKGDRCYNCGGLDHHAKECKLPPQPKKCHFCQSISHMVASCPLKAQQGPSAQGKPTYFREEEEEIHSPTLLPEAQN

[2] = target: T2, Protein lin-28 homolog A (Homo sapiens, UniProt Q9H9Z2); experiment: Inhibition of Cy5-preE-let-7g binding to recombinant human N-terminal His6-tagged Lin28a expressed in Escherichia coli Rosetta2 (DE3) pLysS measured after 30 to 60 mins by electrophoretic mobility shift assay
T2 sequence (Q9H9Z2 whole entry): T1 sequence (whole entry)

[3] = target: T3, Protein lin-28 homolog A/B (Homo sapiens) (UniProt Q6ZN17+Q9H9Z2); experiment: Inhibition of Lin28a/Lin28b in human JAR cells assessed as increase in mature let-7a level at 5 to 10 uM after 20 hrs by TRIzol dye based qRT-PCR analysis; format: cell-based
T3 sequence (Q6ZN17 whole entry, looked up, one chain of several): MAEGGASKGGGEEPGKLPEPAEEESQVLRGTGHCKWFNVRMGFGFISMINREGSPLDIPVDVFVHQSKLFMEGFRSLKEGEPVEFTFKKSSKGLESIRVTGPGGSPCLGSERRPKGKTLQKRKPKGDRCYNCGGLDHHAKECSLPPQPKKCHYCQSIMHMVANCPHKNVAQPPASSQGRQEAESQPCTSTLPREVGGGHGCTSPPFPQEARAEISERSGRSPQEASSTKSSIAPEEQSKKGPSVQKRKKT
Procedure, shortened: (§1)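 JAR cells (express Lin28a and Lin28b) exposed to compound for 20 h; miRNA levels quantified with U6 snRNA as endogenous control; three or more biological replicates, standard deviation, paired two-tailed t test.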

[4] = target: T3, Protein lin-28 homolog A/B (Homo sapiens); experiment: Inhibition of Lin28a/Lin28b in human JAR cells assessed as reduction in HMGA2 expression at 5 to 10 uM after 24 hrs by Western blot analysis; format: cell-based
Procedure, shortened: (§2)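 Endogenous let-7 target proteins (HMGA2, IMP1, Ras, Lin28a) detected by Western blot in JAR or PA-1 cells after 24 h compound treatment.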

[5] = target: T3, Protein lin-28 homolog A/B (Homo sapiens); experiment: Inhibition of Lin28a/Lin28b in human JAR cells assessed as increase in mature let-7g level at 5 to 10 uM after 20 hrs by TRIzol dye based qRT-PCR analysis; format: cell-based; procedure, shortened: as §1
[6] = target: T3, Protein lin-28 homolog A/B (Homo sapiens); experiment: Inhibition of Lin28a/Lin28b in human JAR cells assessed as reduction in Lin28a expression at 5 to 10 uM after 24 hrs by Western blot analysis; format: cell-based; procedure, shortened: as §2
[7] = target: T3, Protein lin-28 homolog A/B (Homo sapiens); experiment: Inhibition of Lin28a/Lin28b in human JAR cells assessed as reduction in Ras expression at 5 to 10 uM after 24 hrs by Western blot analysis; format: cell-based; procedure, shortened: as §2
[8] = target: T3, Protein lin-28 homolog A/B (Homo sapiens); experiment: Inhibition of Lin28a/Lin28b in human JAR cells assessed as reduction in IMP1 expression at 5 to 10 uM after 24 hrs by Western blot analysis; format: cell-based; procedure, shortened: as §2
[9] = target: T3, Protein lin-28 homolog A/B (Homo sapiens); experiment: Inhibition of Lin28a/Lin28b in human paclitaxel-resistant JAR cells assessed as potentiation of paclitaxel induced cytotoxicity at 40 uM pretreated for 30 hrs followed by paclitaxel addition and measured after 72 hrs by WTS assay
Procedure, shortened: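 Paclitaxel-resistant JAR persister cells, enriched by cytotoxic paclitaxel exposure and regrowth without drug. Cells pretreated 30 h with compound, then given paclitaxel for 72 h without compound; WST viability used to derive the paclitaxel IC50.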

[10] = target: T3, Protein lin-28 homolog A/B (Homo sapiens); experiment: Inhibition of Lin28a/Lin28b in human paclitaxel-resistant JAR cells assessed as reduction in MDR1 expression at 40 uM measured after 30 hrs by Western blot analysis
[11] = target: T3, Protein lin-28 homolog A/B (Homo sapiens); experiment: Inhibition of Lin28a/Lin28b in human paclitaxel-resistant JAR cells assessed as reduction in IMP1 expression at 40 uM measured after 24 hrs by Western blot analysis

SMILES: NC(=O)c1c(Nc2ccc(F)cc2)[nH]c2c(Cl)ccc(Cl)c2c1=O
- inhibition [1]: 40%

SMILES: NC(=O)c1c(Nc2ccc(Cl)cc2Cl)[nH]c2c(Cl)c(Cl)ccc2c1=O
- IC50 [2]: 11 µM

SMILES: COc1cccc(Nc2[nH]c3c(Cl)ccc(Cl)c3c(=O)c2C(N)=O)c1
- inhibition [1]: 14%
- Activity [3]: Active
- inhibition [4]: inactive
- Activity [5]: Active
- inhibition [6]: inactive
- inhibition [7]: inactive
- inhibition [8]: inactive

SMILES: CC1(C)Oc2cc(N3CCN(C(=O)OCc4ccccc4)CC3)c([N+](=O)[O-])cc2-c2c1cnn2-c1ccc(C(=O)O)cc1
- inhibition [9]: Active
- inhibition [10]: Active
- inhibition [11]: Active
